Experimental findings from ChEMBL document CHEMBL1149175, “Integrating fragment assembly and biophysical methods in the chemical advancement of small-molecule antagonists of IL-2: an approach for inhibiting protein-protein interactions” (J Med Chem, 2004) are described below.

Molecules are shown by their SMILES. pEC50, pIC50: −log10 of the molar value.

System in the first data set: not listed separately
The data set can be described thus: Plasma clearance in mouse. The conditions noted are these: read-out: Clp. In kind it is ADME, organism-based. The essentials:
(§1)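 Male CD-1 mice, 10 mg/kg IV bolus via lateral tail vein, 2.5 mg/mL in PEG 400; three mice per time point. Cardiac blood into sodium-EDTA at 0.5–8 h, plasma by LC-MS/MS against a plasma standard curve; parameters from mean concentration–time profiles.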
Turning to `CC(C)C[C@@H](NC(=N)N)C(=O)NCC(=O)N1CCC(c2cc(-c3ccc(OCc4ccc(C(=O)O)o4)c(Cl)c3Cl)nn2C)CC1`, the clearance worked out at 13.6 mL/min/kg.

A further data set deals with T1, Interleukin-2 (Homo sapiens, UniProt P60568). The data set can be described thus: Dissociation constant for human Interleukin-2 by SPR assay.
Conditions: not given
Target sequence in this assay (P60568 whole entry, looked up): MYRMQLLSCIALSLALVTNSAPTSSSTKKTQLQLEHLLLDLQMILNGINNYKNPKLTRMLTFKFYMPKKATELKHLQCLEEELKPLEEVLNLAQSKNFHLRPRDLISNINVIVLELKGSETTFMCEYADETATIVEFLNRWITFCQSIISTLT
On to `COCC(=O)N[C@@H](Cc1ccc(C#Cc2ccccc2)cc1)C(=O)O`, for which the KdSPA was determined as 1.5 mM.

Another data set has as its target T1, Interleukin-2. The data set can be described thus: Inhibition of mouse interleukin-2 alpha receptor by ELISA. The conditions noted are these: target entry is the homologue from another species. The essentials:
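ELISA: 15 nM biotinylated IL-2Rα captured on streptavidin-coated wells; 3-fold serial compound dilutions with 5 nM IL-2 (2% DMSO final) in Superblock/0.01% Tween 20 incubated on receptor.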
Target sequence in this assay (P60568 whole entry): as the sequence (P60568 whole entry, looked up) above
In turn, `COC(=O)[C@H](Cc1ccc(C#Cc2ccccc2)cc1)NC(=O)CNC(=O)CNC(=N)N` showed a pIC50 of less than 2.70.

The molecule `COC(=O)[C@H](Cc1ccc(C#Cc2ccccc2)cc1)NC(=O)CNC(=O)[C@@H](N=C(N)N)C(C)(C)C` gave a pIC50 of 5.05.

Regarding `COC(=O)[C@H](Cc1ccc(C#Cc2ccccc2)cc1)NC(=O)CNC(=O)[C@H]1CCCN1C(=N)N`, the pIC50 was 3.00.

The molecule `COC(=O)[C@H](Cc1ccc(C#Cc2ccccc2)cc1)NC(=O)CNC(=O)[C@@H](N=C(N)N)C(C)C` showed a pIC50 of 4.10.

`COC(=O)[C@H](Cc1ccc(C#Cc2ccccc2)cc1)NC(=O)CNC(=O)[C@H](N=C(N)N)C1CCCCC1` had a pIC50 of 4.70. Against the preceding molecule, the pIC50 is 0.60 log units higher.

In the case of `COC(=O)[C@H](Cc1ccc(C#Cc2ccccc2)cc1)NC(=O)CNC(=O)[C@H](C)N=C(N)N`, the pIC50 was 3.55.

`COC(=O)[C@H](Cc1ccc(C#Cc2ccccc2)cc1)NC(=O)CNC(=O)[C@@H]1CCCN1C(=N)N` gave a negative logarithm of the IC50 (pIC50) of 3.14.

As to `COC(=O)[C@H](Cc1ccc(C#Cc2ccccc2)cc1)NC(=O)CNC(=O)[C@@H](CC1CCCCC1)N=C(N)N`, the pIC50 was 4.43.

Molecule `CC[C@@H](C)[C@H](N=C(N)N)C(=O)NCC(=O)N[C@@H](Cc1ccc(C#Cc2ccccc2)cc1)C(=O)OC` had a pIC50 of 4.59. The pIC50 values of the last two molecules are within 0.2 log units of each other.

`COC(=O)[C@H](Cc1ccc(C#Cc2ccccc2)cc1)NC(=O)CNC(=O)[C@H](N=C(N)N)C(C)C` showed a pIC50 of less than 2.70.

Molecule `COC(=O)[C@H](Cc1ccc(C#Cc2ccccc2)cc1)NC(=O)CNC(=O)[C@@H](C)N=C(N)N` had a pIC50 of approximately 2.70.

Take `COC(=O)[C@H](Cc1ccc(C#Cc2ccccc2)cc1)NC(=O)CNC(=O)CN(C)C(=N)N`: the negative-log IC50 (pIC50) is 2.92.

On to `COC(=O)[C@H](Cc1ccc(C#Cc2ccccc2)cc1)NC(=O)CNC(=O)[C@@H](CCC(N)=O)N=C(N)N`, for which the pIC50 is 3.05. This pIC50 and that of the molecule before are within 0.2 log units of each other.

In another data set the target is T1, Interleukin-2. The data set can be described thus: Concentration required to inhibit mouse interleukin-2 alpha receptor was determined by SPA assay.
Conditions: not given
The essentials:
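SPA: compounds as 3-fold serial dilutions in DMSO added to 10 nM tritiated propionic acid-labeled IL-2 in Superblock, then to biotinylated IL-2Rα on streptavidin scintillant beads (0.7 mg/mL). Scintillation from receptor-bound IL-2 counted; IC50 by nonlinear regression of counts vs concentration.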
Target sequence in this assay (P60568 whole entry): as the sequence (P60568 whole entry, looked up) above
For the molecule `NC(N)=N[C@@H](C(=O)NCC(=O)N1CCC(c2cc(-c3ccc(Cl)c(Cl)c3)n[nH]2)CC1)C1CCCCC1`, the pIC50 is 3.96.

The molecule `Cn1nc(C2CCN(C(=O)CNC(=O)[C@H](N=C(N)N)C3CCCCC3)CC2)cc1-c1cccc(Cl)c1Cl` showed a pIC50 of 4.30.

Take `NC(N)=N[C@@H](C(=O)NCC(=O)N1CCC(c2cc(-c3ccccc3Cl)n[nH]2)CC1)C1CCCCC1`: the pIC50 is 4.40. This pIC50 and that of the molecule before are within 0.2 log units of each other.

For the molecule `Cc1cccc(-c2cc(C3CCN(C(=O)CNC(=O)[C@H](N=C(N)N)C4CCCCC4)CC3)[nH]n2)c1`, the pIC50 was 3.82.

For `COc1ccc(-c2cc(C3CCN(C(=O)CNC(=O)[C@H](N=C(N)N)C4CCCCC4)CC3)[nH]n2)c(Cl)c1`, the pIC50 is 4.30.

For `N=C(N)N[C@@H](C(=O)NCC(=O)N1CCC(c2cc(-c3ccc(Cl)cc3Cl)[nH]n2)CC1)C1CCCCC1`, the negative logarithm of the IC50 (pIC50) is 5.00.

`CC1C(c2cccc(Cl)c2Cl)=NN=C1C1CCN(C(=O)CNC(=O)[C@H](N=C(N)N)C2CCCCC2)CC1` (some centres undefined): the pIC50 is 3.40.

Molecule `N=C(N)N[C@@H](C(=O)NCC(=O)N1CCC(c2cc(-c3ccc(O)cc3Cl)[nH]n2)CC1)C1CCCCC1` had a pIC50 of 4.52.

Consider `COC(=O)c1ccc(COc2ccc(-c3cc(C4CCN(C(=O)CNC(=O)[C@@H](CC(C)C)N=C(N)N)CC4)n(C)n3)c(Cl)c2Cl)cc1`, for which the pIC50 was 4.40.

Molecule `Cn1nc(-c2cccc(Cl)c2Cl)cc1C1CCN(C(=O)CNC(=O)[C@H](N=C(N)N)C2CCCCC2)CC1` showed a pIC50 of 4.70. This pIC50 lies 0.30 log units higher than the previous one.

The molecule `NC(N)=N[C@@H](C(=O)NCC(=O)N1CCC(c2nc(-c3ccc(Cl)cc3Cl)no2)CC1)C1CCCCC1` showed a pIC50 of 3.30. Compared with the last molecule, the pIC50 is 1.40 log units lower.

Molecule `Cc1cccc(-c2cc(C3CCN(C(=O)CNC(=O)[C@H](N=C(N)N)C4CCCCC4)CC3)[nH]n2)c1C` had a pIC50 of 3.89.

`Cc1ccccc1-c1cc(C2CCN(C(=O)CNC(=O)[C@H](N=C(N)N)C3CCCCC3)CC2)[nH]n1` had a pIC50 of 4.30.

`CC(C)C[C@@H](N=C(N)N)C(=O)NCC(=O)N1CCC(c2cc(-c3ccc(OCc4ccc(C(=O)O)cc4)c(Cl)c3Cl)nn2C)CC1` had a negative-log IC50 (pIC50) of 6.70.

Consider `CC(C)C[C@@H](N=C(N)N)C(=O)NCC(=O)N1CCC(c2cc(-c3ccc(O)c(Cl)c3Cl)nn2C)CC1`, for which the pIC50 is 5.09.

The molecule `CC(C)C[C@@H](N=C(N)N)C(=O)NCC(=O)N1CCC(c2cc(-c3ccc(OCc4ccccc4)c(Cl)c3Cl)nn2C)CC1` showed a pIC50 of 4.46.

As for `CC(C)C[C@@H](N=C(N)N)C(=O)NCC(=O)N1CCC(c2cc(-c3ccc(OCc4ccc(CC(=O)O)cc4)c(Cl)c3Cl)nn2C)CC1`, the pIC50 is 6.22.

`NC(N)=N[C@@H](C(=O)NCC(=O)N1CCC(c2cc(-c3ccccc3)n[nH]2)CC1)C1CCCCC1` showed a pIC50 of 3.92.

Regarding `NC(N)=N[C@@H](C(=O)NCC(=O)N1CCC(c2cc(-c3cccc(Cl)c3)n[nH]2)CC1)C1CCCCC1`, the pIC50 was 3.89.

The molecule `COc1ccc(-c2cc(C3CCN(C(=O)CNC(=O)[C@@H](CC(C)C)N=C(N)N)CC3)n(C)n2)c(Cl)c1Cl` showed a pIC50 of 5.46.

The molecule `CC(C)C[C@@H](N=C(N)N)C(=O)NCC(=O)N1CCC(c2cc(-c3cccc(Cl)c3Cl)nn2C)CC1` gave a pIC50 of 5.70.

Molecule `CC(C)C[C@@H](N=C(N)N)C(=O)NCC(=O)N1CCC(c2cc(-c3ccc(OCc4cccc(C(=O)O)c4)c(Cl)c3Cl)nn2C)CC1` showed a pIC50 of 6.40.

Take `N=C(N)N[C@@H](C(=O)NCC(=O)N1CCC(c2cccc(-c3ccc(Cl)cc3Cl)c2)CC1)C1CCCCC1`: the negative-log IC50 (pIC50) is 3.82.

The target in a further data set is T1, Interleukin-2. The data set can be described thus: Effective concentration required against phosphorylation of Mammary gland factor/STAT5. In kind it is functional, Mus musculus.
Conditions: not given
The essentials:
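Mouse CTLL-2 T cells grown to about 1 × 10^6 cells/mL in RPMI/IL-2, starved of IL-2 overnight, then given 2-fold serial compound dilutions in medium with 0.1 ng/mL human IL-2 for 30 min at 37 °C. Phospho-STAT5 measured by western blot and densitometry, plotted against concentration; average of three experiments.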
Target sequence in this assay (P60568 whole entry): as the sequence (P60568 whole entry, looked up) above
`COC(=O)[C@H](Cc1ccc(C#Cc2ccccc2)cc1)NC(=O)C[C@H]1CCCN(C(=N)N)C1` had a pEC50 of 4.00.

Turning to `CC(C)C[C@@H](N=C(N)N)C(=O)NCC(=O)N1CCC(c2cc(-c3cccc(Cl)c3Cl)nn2C)CC1`, the pEC50 was approximately 4.60.

A further data set addresses T1, Interleukin-2. As to the kind of experiment: Inhibition of mouse Interleukin-2 receptor alpha. The conditions noted are these: target entry is the homologue from another species.
Target sequence in this assay (P60568 whole entry): as the sequence (P60568 whole entry, looked up) above
Turning to `COC(=O)[C@H](Cc1ccc(C#Cc2ccccc2)cc1)NC(=O)C[C@H]1CCCN(C(=N)N)C1`, the pIC50 was 5.15.

`COCC(=O)N[C@@H](Cc1ccc(C#Cc2ccccc2)cc1)C(=O)O` gave a pIC50 of 2.66.

`CNC(=O)C[C@H]1CCCN(C(=N)N)C1` showed a pIC50 of less than 2.00.

System in another data set: not listed separately
The data set can be described thus: Volume distribution (steady state) of compound was determined in mouse. The conditions noted are these: in vivo, read-out: Vss. It is filed as ADME, organism-based. The method in brief: as §1
As for `CC(C)C[C@@H](NC(=N)N)C(=O)NCC(=O)N1CCC(c2cc(-c3ccc(OCc4ccc(C(=O)O)o4)c(Cl)c3Cl)nn2C)CC1`, the Vd is 1.1 L/kg.
